This is an account of results in PMC8343189 (Acta Pharmaceutica Sinica. B, 2020).

One may read the IC50 as the concentration at which inhibition is half-maximal.

For series [1], the system named is intracellular Ca^2+ concentration. Briefly: Intracellular Ca^2+ fluorescence. It counts as cell-based. The conditions noted are these: 30 μmol/L compound, 200 μmol/L ATP, Cal520, control 2.3 folds.
The nature of series [2]: Stability under different pH conditions. It counts as physicochemical. To be noted: 37 °C, 100 μmol/L, mean ± SD, n = 3. The gist of the method: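 Test compound diluted to 100 μmol/L in phosphate buffers at pH 1.0, 4.0, 6.8, 7.4 and 9.0 and held in a 37 °C water bath. HPLC−UV peak area measured at 0, 2 and 5 h; residual expressed relative to the 0 h peak area.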
Series [3] relates to CHO cells. Briefly: SRB proliferative cytotoxicity in CHO cells. The conditions noted are these: 72 h. The class given is cell-based, Chinese Hamster. In outline:
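CHO cells in DMEM with 10% FBS, seeded overnight, then exposed to test compound or DMSO vehicle for 72 h. Cells fixed with 10% TCA for 1 h at 4 °C and stained with 0.4% SRB in 1% acetic acid for 15 min in the dark. Washed with acetic acid, dye dissolved in 10 mmol/L Tris-base, absorbance read at 540 nm. n = 3, mean ± SEM, t-test vs DMSO control.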

For series [4], the system named is SD rats. The series is described as follows: Formalin test on rat. To be noted: for number of foot lifts, phase 2: phase 2, vehicle 121 foot lifts. The class given is in vivo. In outline: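 30 min later, 50 μL 5% formalin injected into the left paw; controls received saline. Foot lifts counted over phase 1 (0–10 min) and phase 2 (10–60 min). Mean ± SD; ANOVA vs vehicle.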

For series [5], the target named is T1, ANO1 (Homo sapiens, UniProt Q5XXA6, DEL476-501).
T1 sequence (Q5XXA6 with tags, fused parts or gaps isoform Q5XXA6-5 DEL539-564): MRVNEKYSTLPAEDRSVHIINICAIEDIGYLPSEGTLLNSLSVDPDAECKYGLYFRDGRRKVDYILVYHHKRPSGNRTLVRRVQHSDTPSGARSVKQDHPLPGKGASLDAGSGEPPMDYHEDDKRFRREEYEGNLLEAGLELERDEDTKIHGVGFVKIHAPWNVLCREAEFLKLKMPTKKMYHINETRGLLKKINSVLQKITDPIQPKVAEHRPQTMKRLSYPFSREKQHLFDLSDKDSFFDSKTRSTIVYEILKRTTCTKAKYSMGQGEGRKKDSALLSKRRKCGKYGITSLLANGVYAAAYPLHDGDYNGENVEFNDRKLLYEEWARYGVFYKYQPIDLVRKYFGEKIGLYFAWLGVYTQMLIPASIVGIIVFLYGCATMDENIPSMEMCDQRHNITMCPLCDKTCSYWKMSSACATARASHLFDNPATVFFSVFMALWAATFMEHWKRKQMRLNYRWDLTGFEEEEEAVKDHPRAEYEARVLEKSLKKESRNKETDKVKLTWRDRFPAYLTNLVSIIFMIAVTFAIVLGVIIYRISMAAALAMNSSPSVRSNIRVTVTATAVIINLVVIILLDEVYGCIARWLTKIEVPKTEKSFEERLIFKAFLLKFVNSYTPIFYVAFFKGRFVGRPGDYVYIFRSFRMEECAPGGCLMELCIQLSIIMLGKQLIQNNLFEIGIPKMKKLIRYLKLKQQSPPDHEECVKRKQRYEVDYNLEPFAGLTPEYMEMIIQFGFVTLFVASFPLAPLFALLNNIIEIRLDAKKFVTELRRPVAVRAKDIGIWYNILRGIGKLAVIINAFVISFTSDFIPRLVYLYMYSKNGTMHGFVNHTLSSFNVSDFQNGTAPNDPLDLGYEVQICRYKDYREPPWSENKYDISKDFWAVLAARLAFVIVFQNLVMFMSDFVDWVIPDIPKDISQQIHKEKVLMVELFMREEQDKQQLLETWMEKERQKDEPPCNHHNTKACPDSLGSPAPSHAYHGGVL
The series is described as follows: YFP fluorescence quenching assay in ANO1-overexpressing FRT cell line. The class given is cell-based.

The subject of series [6] is SD rats. Briefly: Chronic constriction injury model. It counts as in vivo. The conditions noted are these: rat CCI, Electronic Von Frey, vehicle 11.5.

Consider `CCOC(=O)C1=C(COCCN)NC(C)=C(C(=O)OC)C1c1ccccc1Cl` (stereo not shown) [Amlodipine, reference compound], for which the “maximum relative fluorescence units (RFU) vs initial value (Ca^2+ influx)” value in series [1] is recorded as “remained unchanged”.

With `CC(C)(C)C1CCc2c(sc(NC(=O)c3ccco3)c2C(=O)O)C1` (stereo not shown) [Compound 1, 6-(tert-Butyl)-2-(furan-2-carboxamido)-4,5,6,7-tetrahydrobenzo[b]thiophene-3-carboxylic acid, reference compound], the “5 h residual compound under different pH (%) pH 1.0” value in series [2] (pH 1.0, 5 h) is given as 93.8 ± 4.0%. Also, in series [2] (pH 4.0, 5 h), the “5 h residual compound under different pH (%) pH 4.0” value was found to be 85.3 ± 8.1%. Besides, in series [2] (pH 6.8, 5 h), the “5 h residual compound under different pH (%) pH 6.8” value worked out at 94.9 ± 2.9%. For the same molecule, the “5 h residual compound under different pH (%) pH 7.4” value in series [2] (pH 7.4, 5 h) is 98.7 ± 0.7%. Further, the “5 h residual compound under different pH (%) pH 9.0” value in series [2] (pH 9.0, 5 h) turned out to be 97.6 ± 1.2%. Also, the “effect on CHO cell proliferation” value in series [3] (all concentrations tested) is “inhibited cell proliferation”. The “analgesic effect in phase 2 compared with vehicle” value in series [4] (80 mg/kg i.g., phase 2) is given as “no significant analgesic effect”. Besides, the “number of foot lifts, phase 2” value in series [4] (80 mg/kg i.g.) came to 84 foot lifts.

Consider `CC(C)(C)c1ccc(C(=O)Nc2scc(-c3ccc(F)cc3)c2C(=O)O)cc1` [Compound 33, 2-(4-(tert-Butyl)benzamido)-4-(4-fluorophenyl) thiophene-3-carboxylic acid], for which the midpoint of inhibition in series [5], the IC50, lay at 9.62 µM.

With `CC(C)(C)c1ccc(C(=O)Nc2scc(-c3ccc(Cl)cc3)c2C(=O)O)cc1` [Compound 34, 2-(4-(tert-Butyl)benzamido)-4-(4-chlorophenyl) thiophene-3-carboxylic acid], the midpoint of inhibition in series [5], the IC50, lay at 1.34 µM. This IC50 is about 7.2-fold lower than that of the molecule before.

As to `CC(C)(C)c1ccc(C(=O)Nc2scc(-c3ccc(C(F)(F)F)cc3)c2C(=O)O)cc1` [Compound 35, 2-(4-(tert-Butyl)benzamido)-4-(4-(trifluoromethyl)phenyl) thiophene-3-carboxylic acid], the IC50 in series [5] is above 100 µM.

In series [5], `CC(C)(C)c1ccc(C(=O)Nc2scc(-c3ccc(C(C)(C)C)cc3)c2C(=O)O)cc1` [Compound 36, 2-(4-(tert-Butyl)benzamido)-4-(4-(tert-butyl)phenyl) thiophene-3-carboxylic acid] had an IC50 of 3.67 µM.

For `CC(C)(C)c1ccc(C(=O)Nc2scc(-c3ccc(-c4ccccc4)cc3)c2C(=O)O)cc1` [Compound 37, 4-([1,1′-Biphenyl]-4-yl)-2-(4-(tert-butyl)benzamido) thiophene-3-carboxylic acid], the midpoint of inhibition in series [5], the IC50, lay at 2.3 µM. This IC50 is about 1.6-fold lower than that of the molecule before.

Take `CC(C)(C)c1ccc(C(=O)Nc2scc(-c3ccc(Cl)cc3Cl)c2C(=O)O)cc1` [Compound 38, 2-(4-(tert-Butyl)benzamido)-4-(2,4-dichlorophenyl) thiophene-3-carboxylic acid]: in series [5], the concentration for half-maximal inhibition (IC50) is above 100 µM.

In series [5], `CC(C)(C)c1ccc(C(=O)Nc2scc(-c3ccc4ccccc4c3)c2C(=O)O)cc1` [Compound 39, 2-(4-(tert-Butyl)benzamido)-4-(naphthalen-2-yl) thiophene-3-carboxylic acid] yielded an IC50 of 1.29 µM.

The molecule `COc1ccc(-c2csc(NC(=O)c3cccs3)c2C(=O)O)cc1` [Compound 40, 4-(4-Methoxyphenyl)-2-(thiophene-2-carboxamido) thiophene-3-carboxylic acid] showed a half-maximal inhibitory concentration (IC50) in series [5] of 25.5 µM.

Regarding `COc1ccc(C(=O)Nc2scc(-c3ccc(C(C)(C)C)cc3)c2C(=O)O)cc1` [Compound 41, 4-(4-(tert-Butyl)phenyl)-2-(4-methoxybenzamido) thiophene-3-carboxylic acid], the midpoint of inhibition in series [5], the IC50, lay at 2.28 µM.

With `O=C(Nc1scc(-c2ccc(Cl)cc2)c1C(=O)O)c1ccc2ccccc2c1` [Compound 43, 2-(2-Naphthamido)-4-(4-chlorophenyl) thiophene-3-carboxylic acid], the IC50 in series [5] worked out at 2.45 µM. This IC50 and that of the molecule before are within 1.5-fold of each other.

The molecule `O=C(Nc1scc(-c2ccc(Cl)cc2)c1C(=O)O)c1ccc(Cl)cc1Cl` [Compound 44, 4-(4-Chlorophenyl)-2-(2,4-dichlorobenzamido)thiophene-3-carboxylic acid] gave an IC50 in series [5] of 1.24 µM.

In the case of `O=C(Nc1scc(-c2ccc(Cl)cc2)c1C(=O)O)c1cccs1` [Compound 45, 4-(4-Chlorophenyl)-2-(thiophene-2-carboxamido) thiophene-3-carboxylic acid], half-maximal inhibition in series [5] (IC50) was put at 1.74 µM.

Take `Cc1ccc(C(=O)Nc2scc(-c3ccc(Cl)cc3)c2C(=O)O)c2ccccc12` [Compound 46, 4-(4-Chlorophenyl)-2-(4-methyl-1-naphthamido) thiophene-3-carboxylic acid]: the IC50 in series [5] worked out at 14.5 µM.

On to `CC(C)(C)c1ccc(C(=O)Nc2sc3c(c2C(=O)O)-c2ccccc2C3)cc1` [Compound 47, 2-(4-(tert-Butyl)benzamido)-8H-indeno [2,1-b] thiophene-3-carboxylic acid], for which the IC50 in series [5] was found to be 12.6 µM.

In series [5], `COc1ccc2c(c1)Cc1sc(NC(=O)c3ccc(C(C)(C)C)cc3)c(C(=O)O)c1-2` [Compound 48, 2-(4-(tert-Butyl)benzamido)-6-methoxy-8H-indeno [2,1-b] thiophene-3-carboxylic acid] returned an IC50 of 28.9 µM. This IC50 is about 2.3-fold higher than that of the molecule before.

As to `O=C(Nc1sc2c(c1C(=O)O)-c1ccccc1C2)c1cccs1` [Compound 49, 2-(Thiophene-2-carboxamido)-8H-indeno [2,1-b] thiophene-3-carboxylic acid], in series [5], the IC50 is 11.3 µM. This IC50 lies about 2.6-fold lower than the previous one.

In series [5], `O=C(Nc1sc2c(c1C(=O)O)-c1ccccc1C2)c1ccc2ccccc2c1` [Compound 50, 2-(2-Naphthamido)-8H-indeno [2,1-b] thiophene-3-carboxylic acid] gave an IC50 of 1.91 µM.

With `O=C(O)c1c(NC(=O)c2cccc3ccccc23)sc2c1-c1ccccc1C2` [Compound 51, 2-(1-Naphthamido)-8H-indeno [2,1-b] thiophene-3-carboxylic acid], in series [5], it took 2.21 µM to reach half-maximal inhibition (IC50).

`CC(C)(C)c1ccc(C(=O)Nc2sc3c(c2C(=O)O)-c2ccccc2C3(C)C)cc1` [Compound 52, 2-(4-(tert-Butyl)benzamido)-8,8-dimethyl-8H-indeno [2,1-b] thiophene-3-carboxylic acid] came in with an IC50 in series [5] of 3.33 µM.

For the molecule `CC(C)(C)c1ccc(C(=O)Nc2sc3c(c2C(=O)O)-c2ccccc2CC3)cc1` [Compound 53, 2-(4-(tert-Butyl)benzamido)-4,5-dihydronaphtho [2,1-b] thiophene-1-carboxylic acid], in series [5], the concentration for half-maximal inhibition (IC50) is 5.15 µM.

Take `CCc1c(C)nc(SCC(=O)Nc2nc(-c3ccc(OC)cc3)cs2)[nH]c1=O` [Compound T16Ainh-A01]: in series [3] (1 and 3 μmol/L), the “effect on CHO cell proliferation” value is given as “weak effect”.

`CCOC(=O)Nc1ccc(NCc2ccc(F)cc2)nc1N` [Flupirtine]: the “number of foot lifts, phase 2” value in series [4] (200 mg/kg i.g.) worked out at 74 foot lifts. The “PTI, pain threshold rate change (%) of 1 h compared to 0 h” value in series [6] (100 mg/kg i.g.) came to 36.2%.

Take `CC(C)C[C@H](CN)CC(=O)O` [Pregabalin]: the “number of foot lifts, phase 2” value in series [4] (40 mg/kg i.g.) amounted to 44 foot lifts. Also, the “PTI, pain threshold rate change (%) of 1 h compared to 0 h” value in series [6] (40 mg/kg i.g.) was found to be 60.4%.
